The source made the active and inactive calls.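 How the source made its calls, unless noted: active means visually confirmed hit in the image check and inhibition above 20%; inconclusive means visually confirmed hit but inhibition not above 20%; inactive means no visual hit in the image check.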
How the values were obtained:
[1] = inhibitors of TNFa-induced NFkB p65 translocation, primary screen, imaging, HUVEC, MLSMR starter and 10KST1 sets (AID 438;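 active means inhibition above 20% together with a positive visual image hit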;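 further: compound added about 3h40 before a 20 min TNFalpha stimulation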;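 on inhibition: signal is the nuclear over cytoplasmic p65 intensity ratio per well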); details: HUVEC TNFa-induced p65 nuclear translocation; cell count: measured here: nuclei count (cytotoxicity indicator), at 2.08 µM; inhibition: at 2 µM, stronger effect = higher value, 0% TNFa-plus-vehicle, 100% no-TNFa wells
[2] = inhibitors of mutant huntingtin aggregation, primary screen, imaging, exon1htt(103Q)mCFP cells, high-content imaging (AID 483;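 active means visual image review flags a hit and inhibition of aggregation exceeds 20%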;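 further: compound exposure lasted 3 days before fixation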;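 on nuclei count: percent of the per-plate median nuclei count of sample wells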); details: exon1htt(103Q)mCFP cell line, aggregate imaging, at 2 µM; inhibition of aggregation: stronger effect = higher value; nuclei count: measured here: cell count, toxicity
[3] = inhibitors of E-selectin induction by TNFa, primary screen, imaging, HUVEC, immunofluorescence, MLSMR starter and 10KST1 sets (AID 487); details: HUVEC TNFalpha-induced E-selectin immunofluorescence imaging, at 2 µM; inhibition: stronger effect = higher value; nuclei count: measured here: cell number, toxicity;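 on inhibition: signal is fraction of cell area covered by stained E-selectin grains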;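 on nuclei count: 100% = median nuclei count of all wells on the same plate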
[4] = target: Voltage-gated potassium channel subunit beta-2 (Rattus norvegicus) (UniProt P62483); assay: KvBeta enzyme negative modulators, primary screen, biochemical, NADPH fluorescence (AID 622;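 active means fluorescence slope higher than the sample average by over 3 SD, cut at about -0.22 in these data, passing the limit was not always enough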;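 further: slope of raw intensity against log time taken from 70 to 1610 s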); details: recombinant KvBeta, 4-cyanobenzaldehyde reduction, at 10 µM, stronger effect = higher value
Voltage-gated potassium channel subunit beta-2 (Rattus norvegicus), sequence (P62483 whole entry, looked up): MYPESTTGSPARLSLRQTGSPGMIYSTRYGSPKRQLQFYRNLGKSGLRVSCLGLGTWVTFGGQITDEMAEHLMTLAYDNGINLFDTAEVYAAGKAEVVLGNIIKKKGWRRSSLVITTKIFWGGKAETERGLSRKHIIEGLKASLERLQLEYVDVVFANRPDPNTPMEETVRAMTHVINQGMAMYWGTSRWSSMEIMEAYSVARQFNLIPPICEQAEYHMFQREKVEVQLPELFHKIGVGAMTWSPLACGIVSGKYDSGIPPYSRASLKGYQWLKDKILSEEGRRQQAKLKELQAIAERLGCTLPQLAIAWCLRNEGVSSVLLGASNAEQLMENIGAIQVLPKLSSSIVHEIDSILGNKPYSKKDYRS

[5] = target: Voltage-gated potassium channel subunit beta-2 (Rattus norvegicus) (UniProt P62483); assay: KvBeta positive modulators, primary screen, biochemical, NADPH fluorescence (AID 623;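 active means NADPH fluorescence slope more negative than the mean of all samples by about 3 SD, 99.7% confidence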;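 further: fluorescence intensity change per second fitted from 20 to 320 s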); details: Recombinant KvBeta, NADPH fluorescence decrease slope, 10 min; at 10 µM; stronger effect = lower value
[6] = target: Muscarinic acetylcholine receptor M4 (Homo sapiens) (UniProt P08173); assay: compounds altering M4/GIRK thallium flux, either direction, primary screen, M4 allosteric agonist project, cell-based, HEK293 M4/GIRK, BTC-AM (AID 625;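 active means fluorescence slope after compound addition differing from the mean of all tested samples at 99.7% confidence, mostly higher but some lower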;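 further: thallium influx through GIRK channels coupled to M4 in HEK293 cells with BTC-AM dye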); details: at 10 µM, actives lie on both sides
Muscarinic acetylcholine receptor M4 (Homo sapiens), sequence (P08173 whole entry, looked up): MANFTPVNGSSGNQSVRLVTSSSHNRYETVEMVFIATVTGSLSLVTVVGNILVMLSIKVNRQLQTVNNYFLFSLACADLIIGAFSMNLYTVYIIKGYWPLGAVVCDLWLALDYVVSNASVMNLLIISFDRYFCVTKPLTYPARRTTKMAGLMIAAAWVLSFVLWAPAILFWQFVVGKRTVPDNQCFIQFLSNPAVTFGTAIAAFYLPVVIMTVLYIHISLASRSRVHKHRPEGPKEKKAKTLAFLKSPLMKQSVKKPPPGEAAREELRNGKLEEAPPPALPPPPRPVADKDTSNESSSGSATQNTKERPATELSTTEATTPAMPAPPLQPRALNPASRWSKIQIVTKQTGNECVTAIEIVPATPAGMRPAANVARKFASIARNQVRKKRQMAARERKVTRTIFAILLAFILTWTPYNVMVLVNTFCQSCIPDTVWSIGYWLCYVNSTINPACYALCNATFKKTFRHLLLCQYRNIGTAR
How it was run: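 Material: HEK293 cells with M4 receptor and GIRK channels; Times: cells overnight at 37 °C, BTC-AM loading 1 h, reads 2 min total; Technique: kinetic BTC-AM fluorescence sampled at 1 Hz, 10 s pre-addition baseline; Read-out basis: slope over 15–24 s of trace normalized to starting intensity; Controls: carbachol positive, DMSO negative.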

[7] = inhibitors of Sendai virus-induced IRF3 signaling, primary screen, TLR/RLR signaling modifier project, cell-based, Sendai virus stimulus, luciferase, 10K MLSCN set (AID 602276;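 active means inhibition at or above 50% at 10 µM; inactive means inhibition below 50%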;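 further: firefly luciferase from ISG56 promoter only with Renilla not read in this screen; 0% = Sendai virus plus DMSO and 100% = medium plus DMSO without virus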); details: HEK293 RL24 IRF3 luciferase reporter, at 10 µM, stronger effect = higher value
[8] = inhibitors of poly I:C-induced TLR3 signaling, primary screen, cell-based, poly I:C stimulus, luciferase, 10K MLSCN set (AID 602277;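 active means inhibition of the reporter signal at or above 50%; inactive means inhibition below 50%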); details: HEK293-TLR3 RL24 IRF3 luciferase reporter, at 10 µM, stronger effect = higher value

SMILES: COc1ccc(Nc2nc(OC)nc(N3CCN(c4ccc(OC)cc4)CC3)n2)cc1
- cell count [1]: 646
- inhibition [1]: -0.5% (inactive)
- inhibition of aggregation [2]: -13.1% (inactive)
- nuclei count [2]: 93.5%
- inhibition [3]: -14.1% (inactive)
- nuclei count [3]: 100%
- fluorescence slope [4]: -0.555 (inactive)
- NADPH fluorescence slope [5]: -3.4e-05 (inactive)
- fluorescence slope [6]: 0.00593 (inactive)
- inhibition [7]: 14% (inactive)
- inhibition [8]: -11.1% (inactive)

SMILES: CC(C)(C)C1CCc2c(sc3c2C(=O)NC(c2ccco2)N3)C1 (centres undefined)
- cell count [1]: 639
- inhibition [1]: -34.8% (inactive)
- inhibition of aggregation [2]: 14.3% (inactive)
- nuclei count [2]: 125%
- inhibition [3]: 15.7% (inactive)
- nuclei count [3]: 97%
- fluorescence slope [4]: -0.506 (inactive)
- NADPH fluorescence slope [5]: 2.4e-05 (inactive)
- fluorescence slope [6]: 0.00491 (inactive)
- inhibition [7]: -39.4% (inactive)
- inhibition [8]: -133% (inactive)

SMILES: Cc1ccc(C)n1NC(=O)c1ccco1
- cell count [1]: 692
- inhibition [1]: -4.7% (inactive)
- inhibition of aggregation [2]: 0% (inactive)
- nuclei count [2]: 94.1%
- inhibition [3]: -19.2% (inactive)
- nuclei count [3]: 109%
- fluorescence slope [4]: -0.567 (inactive)
- NADPH fluorescence slope [5]: -1.3e-05 (inactive)
- fluorescence slope [6]: 0.00521 (inactive)
- inhibition [7]: 9.01% (inactive)
- inhibition [8]: 14.3% (inactive)

SMILES: Cc1cccc(Cn2c(=O)n(Cc3ccco3)c(=O)c3ccccc32)c1
- cell count [1]: 659
- inhibition [1]: 0.5% (inactive)
- inhibition of aggregation [2]: -10.9% (inactive)
- nuclei count [2]: 122%
- inhibition [3]: -39% (inactive)
- nuclei count [3]: 113%
- fluorescence slope [4]: -0.608 (inactive)
- NADPH fluorescence slope [5]: -3.9e-05 (inactive)
- fluorescence slope [6]: 0.00404 (inactive)
- inhibition [7]: 0.06% (inactive)
- inhibition [8]: -5.18% (inactive)

SMILES: Cc1ccc(N2CC(C(=O)Nc3nnc(C)s3)CC2=O)cc1 (centres undefined)
- cell count [1]: 622
- inhibition [1]: 0% (inactive)
- inhibition of aggregation [2]: -10.8% (inactive)
- nuclei count [2]: 95.6%
- inhibition [3]: 21.8% (inactive)
- nuclei count [3]: 103%
- fluorescence slope [4]: -0.542 (inactive)
- NADPH fluorescence slope [5]: -3e-05 (inactive)
- fluorescence slope [6]: 0.00498 (inactive)
- inhibition [7]: 18.6% (inactive)
- inhibition [8]: 14.5% (inactive)

SMILES: NCC(O)COc1ccc2c(c1)OCO2 (centres undefined)
- cell count [1]: 378
- inhibition [1]: -7% (inactive)
- inhibition of aggregation [2]: -7.4% (inactive)
- nuclei count [2]: 99.3%
- inhibition [3]: -61.9% (inactive)
- nuclei count [3]: 103%
- fluorescence slope [4]: -0.551 (inactive)
- NADPH fluorescence slope [5]: -0.000108 (inactive)
- fluorescence slope [6]: 0.00335 (inactive)
- inhibition [7]: -1.42% (inactive)
- inhibition [8]: 3.66% (inactive)

SMILES: Cn1cccc1-c1cc(C(=O)O)[nH]n1
- cell count [1]: 825
- inhibition [1]: -8.7% (inactive)
- inhibition of aggregation [2]: 7.8% (inactive)
- nuclei count [2]: 56.8%
- inhibition [3]: -57.9% (inactive)
- nuclei count [3]: 139%
- fluorescence slope [4]: -0.465 (inactive)
- NADPH fluorescence slope [5]: -0.000188 (inactive)
- fluorescence slope [6]: 0.00382 (inactive)
- inhibition [7]: 15.5% (inactive)
- inhibition [8]: 15.9% (inactive)

SMILES: CCSC1=NCN(CCCC(=O)O)CN1
- cell count [1]: 645
- inhibition [1]: 10.1% (inactive)
- inhibition of aggregation [2]: 5.8% (inactive)
- nuclei count [2]: 106%
- inhibition [3]: -81.7% (inactive)
- nuclei count [3]: 125%
- fluorescence slope [4]: -0.558 (inactive)
- NADPH fluorescence slope [5]: -4e-05 (inactive)
- fluorescence slope [6]: 0.00489 (inactive)
- inhibition [7]: 12.3% (inactive)
- inhibition [8]: 10.3% (inactive)

SMILES: COc1cc(NC(=O)C2CC(c3cccc(OC)c3OC)=NO2)cc(OC)c1OC (centres undefined)
- cell count [1]: 711
- inhibition [1]: -12.2% (inactive)
- inhibition of aggregation [2]: -18.4% (inactive)
- nuclei count [2]: 76.9%
- inhibition [3]: -176% (inactive)
- nuclei count [3]: 104%
- fluorescence slope [4]: -0.573 (inactive)
- NADPH fluorescence slope [5]: 2.2e-05 (inactive)
- fluorescence slope [6]: 0.0048 (inactive)
- inhibition [7]: 17.4% (inactive)
- inhibition [8]: -1.09% (inactive)

SMILES: CCCCc1cc(=O)oc2c(CN3CCCC3)c(O)c(Cl)cc12
- cell count [1]: 531
- inhibition [1]: -12.6% (inactive)
- inhibition of aggregation [2]: -16.7% (inactive)
- nuclei count [2]: 46.6%
- inhibition [3]: 26.1% (inactive)
- nuclei count [3]: 89.4%
- fluorescence slope [4]: -0.00586 (active)
- NADPH fluorescence slope [5]: 0 (inactive)
- fluorescence slope [6]: 0.00532 (inactive)
- inhibition [7]: 20% (inactive)
- inhibition [8]: 19.7% (inactive)

SMILES: CCOC(=O)CSc1nc2cc(C(=O)NCc3ccco3)ccc2c(=O)n1C1CCCCC1
- cell count [1]: 455
- inhibition [1]: 4.3% (inactive)
- inhibition of aggregation [2]: -11.8% (inactive)
- nuclei count [2]: 92%
- inhibition [3]: 10% (inactive)
- nuclei count [3]: 93.7%
- fluorescence slope [4]: -0.397 (inactive)
- NADPH fluorescence slope [5]: -5.9e-05 (inactive)
- fluorescence slope [6]: 0.00847 (inactive)
- inhibition [7]: 12.1% (inactive)
- inhibition [8]: 18.6% (inactive)

SMILES: CC(C)=CC(=O)OCC(=O)NC(=O)NC(C)(C)C
- cell count [1]: 220
- inhibition [1]: 13.1% (inactive)
- inhibition of aggregation [2]: 14.1% (inactive)
- nuclei count [2]: 97.7%
- inhibition [3]: 3.9% (inactive)
- nuclei count [3]: 98.5%
- fluorescence slope [4]: -0.591 (inactive)
- NADPH fluorescence slope [5]: -1.3e-05 (inactive)
- fluorescence slope [6]: 0.00792 (inactive)
- inhibition [7]: -2.29% (inactive)
- inhibition [8]: 9.61% (inactive)

SMILES: O=C(CSc1nnc(Cc2ccccc2)n1C1CCCCC1)N1CCOCC1
- cell count [1]: 367
- inhibition [1]: 7.2% (inactive)
- inhibition of aggregation [2]: 12.5% (inactive)
- nuclei count [2]: 104%
- inhibition [3]: -264% (inactive)
- nuclei count [3]: 113%
- fluorescence slope [4]: -0.463 (inactive)
- NADPH fluorescence slope [5]: 5e-05 (inactive)
- fluorescence slope [6]: 0.00611 (inactive)
- inhibition [7]: -13% (inactive)
- inhibition [8]: -20.2% (inactive)

SMILES: CN(C)c1nc(Nc2ccc(Cl)cc2)nc(OCC#N)n1
- cell count [1]: 387
- inhibition [1]: -23% (inactive)
- inhibition of aggregation [2]: -6.1% (inactive)
- nuclei count [2]: 78.6%
- inhibition [3]: -109% (inactive)
- nuclei count [3]: 128%
- fluorescence slope [4]: -0.574 (inactive)
- NADPH fluorescence slope [5]: 1.7e-05 (inactive)
- fluorescence slope [6]: 0.00241 (inactive)
- inhibition [7]: 24.2% (inactive)
- inhibition [8]: 37.1% (inactive)

— PubChem BioAssay
